From ChEMBL document CHEMBL1121819, “Potential anticonvulsants. 1. 5-Benzylhydantoins” (J Med Chem, 1981)
Activity calls are given as the source filed them.

Experiments:
[1] = system: Rattus norvegicus; test: Anticonvulsant activity measured to prevent maximal electroshock seizure in rats when administered intraperitoneally; type: functional; conditions: ip
Procedure, shortened: (§1)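 Male Sprague–Dawley rats (160–300 g) given compound ip as suspension in 0.5% methylcellulose (10 mL/kg), 30 min before electroshock; 150 mA via corneal electrodes for 0.2 s. Protection = abolition of hind-limb tonic extensor component. ED50 in mg/kg.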

[2] = system: Rattus norvegicus; test: (§2) Anticonvulsant activity was measured by the ability to prevent intraperitoneally; type: functional
Procedure, shortened: (§3)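 Pentylenetetrazole (90 mg/kg ip) given after ip pretreatment with test agent as suspension in 0.5% methylcellulose; controls received diluent. Animals observed 15 min; protection = absence of clonic seizures. ED50 in mg/kg.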

[3] = Acute toxicity measured in mice when administered intraperitoneally; type: organism-based; conditions: mus sp., in vivo, ip
[4] = system: Mus musculus; test: Neurological deficit (Loss of coordination) was measured in the mice using rotarod test when administered intraperitoneally; type: functional; conditions: ip
Procedure, shortened: (§4)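 Mice dosed ip, then placed on rotarod turning at 11 rpm; failure to stay on for at least 1 min scored as loss of coordination. ED50 in mg/kg.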

[5] = system: Mus musculus; test: Loss of righting reflex was measured in the mice when administered intraperitoneally; type: functional; conditions: ip
[6] = system: Mus musculus; test: as §2; type: functional; conditions: ip; procedure, shortened: as §3
[7] = Acute toxicity of was measured in rat by ip administration of the compound; type: organism-based; conditions: in vivo
[8] = system: Rattus norvegicus; test: Peak time of anticonvulsant activity against MES was determined ip; type: functional
Procedure, shortened: (§5)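 Separate groups of rats dosed ip at approximate ED84 and challenged by maximal electroshock (150 mA, 0.2 s, corneal electrodes) at 0.5, 1, 2, 3 or >6 h after dosing; protection = hind-limb extensor blocked. Time of peak activity/duration in h.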

[9] = system: Mus musculus; test: Anticonvulsant activity was measured by the ability to prevent maximal electroshock seizure in mice when administered intraperitoneally; type: functional; conditions: ip
Procedure, shortened: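 Male ICR (Blue Spruce) mice, 19–22 g, dosed ip as suspension in 0.5% methylcellulose (10 mL/kg) 30 min prior to corneal electroshock, 50 mA for 0.2 s. Mice scored protected if hind-limb extensor phase was blocked; ED50 in mg/kg.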

[10] = Acute toxicity of was measured in rat by po administration of the compound; type: organism-based; conditions: in vivo
[11] = system: Mus musculus; test: Tolerance was tested in maximal electroshock seizures test in mice when administered intraperitoneally; Yes; type: functional, organism-based
[12] = species: Rattus norvegicus; test: Peak time of anticonvulsant activity against MES was determined; 4-6; type: functional; procedure, shortened: as §5
[13] = system: Mus musculus; test: Neurological deficit was measured in the mice using rotarod test when administered intraperitoneally; type: functional; conditions: ip; procedure, shortened: as §4
[14] = system: Mus musculus; test: Anticonvulsant activity was measured by the ability to prevent matrazol induced threshold clonic seizures in mice when administered intraperitoneally; type: functional; conditions: ip
Procedure, shortened: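 Mice were pretreated intraperitoneally 30 min before pentylenetetrazole (90 mg/kg ip). Compounds were given as a 0.5% methylcellulose suspension at 10 mL/kg; controls received diluent. Animals were watched for 15 min and counted protected if clonic seizures were prevented. The ED50 is the dose protecting half the animals.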

[15] = system: Rattus norvegicus; test: Anticonvulsant activity was measured by the ability to prevent intraperitoneally; Inactive; type: functional, organism-based; procedure, shortened: as §3
[16] = system: Rattus norvegicus; test: Acute toxicity of was measured in rat by po administration when administered intraperitoneally; type: organism-based; conditions: in vivo
[17] = (§6) Acute toxicity of was measured in rat by ip administration when administered intraperitoneally; type: organism-based; conditions: in vivo
[18] = species: Rattus norvegicus; test: Peak time of anticonvulsant activity against MES was determined; type: functional; procedure, shortened: as §5
[19] = system: Rattus norvegicus; test: Anticonvulsant activity was measured by the ability to prevent maximal electroshock seizure in rat when administered intraperitoneally; type: functional; conditions: ip; procedure, shortened: as §1
[20] = as §6; type: organism-based; conditions: in vivo; remark: listed apart in the source

SMILES | ED50 [1] [mg/kg] | ED50 ([2]; ip) [mg/kg] | LD50 [3] [mg/kg] | other results
O=C1NC(=O)/C(=C\c2cccc(Br)c2)N1 | > 50 | > 200 | > 500 | 
CCOC(=O)CN1C(=O)NC(Cc2cccc(C(F)(F)F)c2)C1=O (centres undefined) | > 50 | > 100 | 500 | 
N#CCCN1C(=O)NC(Cc2cccc(C(F)(F)F)c2)C1=O (centres undefined) | > 50 |  |  | 
CN1C(=O)NC(Cc2cccc(C(F)(F)F)c2)C1=O (centres undefined) | > 50 | > 100 | 350 | 
O=C1NC(Cc2cccc(C(F)(F)F)c2)C(=O)N1CCO (centres undefined) | 45 | 100 |  | 
O=C1NC(=O)C(Cc2cccc(C(F)(F)F)c2)N1 (centres undefined) | 23 |  | 350 | ED50 [4]: 65 mg/kg; ED50 [5]: 160 mg/kg; ED50 [2]: ~100 mg/kg; ED50 [6]: 17.5 mg/kg; LD50 [7]: 410 mg/kg; Duration of action [8]: 4 h; ED50 [9]: 70 mg/kg
CC1(Cc2ccc3ccccc3c2)NC(=O)NC1=O (centres undefined) | > 50 |  |  | 
CC1(Cc2cccc(C(F)(F)F)c2)NC(=O)NC1=O (centres undefined) | > 50 |  |  | 
O=C1NC(=O)/C(=C\c2cccc(C(F)(F)F)c2)N1 | ~50 | > 200 | 350 | 
COc1ccc(CC2(C)NC(=O)NC2=O)cc1OC (centres undefined) | > 50 | > 200 | > 500 | 
COc1ccc(OC)c(/C=C2/NC(=O)NC2=O)c1 | > 50 | > 200 | > 500 | 
COc1ccc(CC2NC(=O)NC2=O)cc1OC (centres undefined) | > 50 | > 200 |  | 
O=C1NC(=O)/C(=C\c2cccc(Cl)c2)N1 | ~50 | > 200 |  | 
O=C1NC(Cc2cccc(C(F)(F)F)c2)C(=O)N1CCBr (centres undefined) | > 50 |  |  | 
COc1ccc(OC)c(CC2NC(=O)NC2=O)c1 (centres undefined) | > 50 |  |  | 
O=C1NC(=O)C(c2ccccc2)(c2cccc(C(F)(F)F)c2)N1 (centres undefined) | > 50 | > 200 | > 100 | 
COc1ccc(/C=C2/NC(=O)NC2=O)cc1OC | > 200 | > 50 | > 500 | 
O=C1NC(=O)C(Cc2cccc(Cl)c2)N1 (centres undefined) | > 50 | ~150 |  | 
O=C1NC(=O)C(Cc2cccc(Br)c2)N1 (centres undefined) | > 50 | > 200 |  | 
O=C1NC(=O)C(c2ccccc2)(c2ccccc2)N1 [PHENYTOIN] | 9.6 |  | 100 | LD50 [10]: > 1000 mg/kg; Tolerance [11]: Active; Duration of action [12]: 4 h; ED50 [13]: 135 mg/kg; ED50 [14]: 50 mg/kg; ED50 [15]: inactive; ED50 [5]: 82 mg/kg; LD50 [7]: 280 mg/kg; ED50 [9]: 8.5 mg/kg
COc1ccc(CC2(C)NC(=O)NC2=O)c(OC)c1 (centres undefined) | > 50 |  | > 600 | 
COc1ccc(OC)c(CC2(C)NC(=O)NC2=O)c1 (centres undefined) | > 50 |  | > 800 | 
CCCC(CCC)C(=O)O [VALPROIC ACID] |  | > 500 |  | LD50 [16]: 1530 mg/kg; LD50 [17]: 838 mg/kg; ED50 [4]: 415 mg/kg; Duration of action [18]: ~5 h; ED50 [19]: 94.8 mg/kg; ED50 [9]: 260 mg/kg; LD50 [20]: 1040 mg/kg
CN1C(=O)NC(Cc2cccc(Br)c2)C1=O (centres undefined) | 30 | ~100 | 500 | 
